According to ChEMBL document CHEMBL3227992, “Glycerides as prodrugs. 1. Synthesis and antiinflammatory activity of 1,3-bis(alkanoyl)-2-(O-acetylsalicyloyl)glycerides (aspirin triglycerides)” (J Med Chem, 1979):
One block for each compound: values may come before it. Active and inactive are the calls of the source. The calls are words filed in the database; no cut-off is given here.

Columns and labels:
Rattus norvegicus [1] = experiment: Antiinflammatory activity in Sprague-Dawley rat assessed as inhibition of carrageenin-induced hind paw swelling at 323 umol/kg, po administered 2 hrs prior to carrageenin challenge measured after 3 hrs by volumetric transducer analysis relative to aspirin; format: functional
In short: (§1)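 Male Sprague-Dawley rats (170-200 g) were fasted overnight with water ad libitum. Compounds were suspended in 0.5% (w/v) methylcellulose with a drop of Tween 80 and given orally 2 h before a subplantar injection of 0.1 mL of 1.5% carrageenin. Paw volume was read before and 3 h after injection by immersion in a mercury vessel linked to a volumetric transducer and polygraph.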

Rattus norvegicus [2] = experiment: Antiinflammatory activity in Sprague-Dawley rat assessed as inhibition of carrageenin-induced hind paw swelling at 444 umol/kg, po administered 2 hrs prior to carrageenin challenge measured after 3 hrs by volumetric transducer analysis relative to aspirin; format: functional; in short: as §1
Rattus norvegicus [3] = experiment: Ulcerogenicity in Sprague-Dawley rat assessed as gastric lesions at 444 umol/kg, po; format: toxicity, organism-based, Stomach; conditions: in vivo
In short: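 Rats were fasted overnight and dosed orally with compound in 0.5% methylcellulose plus Tween 80. Stomachs were examined for gastric lesions by the Brodie and Hansen method. Lesion incidence counted animals with a lesion of 1 mm or longer, expressed relative to plain aspirin.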

Plasma [4] = experiment: Prodrug conversion in rat plasma assessed as salicylate level at 1192 umol/kg, po administered as emulsified solution measured after 1 to 6 hrs; format: ADME, organism-based; conditions: in vivo
In short: (§2)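 Rats were dosed orally, with the glyceride given as an emulsion. Plasma salicylate was followed from 15 min to 24 h after dosing and reported as mean levels. Absorption was estimated by comparing mean areas under the plasma salicylate curves with those after aspirin.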

Plasma [5] = experiment: Prodrug conversion in rat plasma assessed as salicylate level at 1192 umol/kg, po administered as emulsified solution measured after 24 hrs; format: ADME, organism-based; conditions: in vivo; in short: as §2
Rattus norvegicus [6] = experiment: Antipyretic activity against yeast-induced fever in rat assessed as delay in onset of activity at 1068 umol/kg, po relative to aspirin; format: functional, organism-based
Rattus norvegicus [7] = experiment: Antipyretic activity against yeast-induced fever in rat assessed as prolonged duration of action at 1068 umol/kg, po relative to aspirin; format: functional, organism-based
[8] = Drug absorption in rat at 1192 umol/kg, po administered as emulsified solution; format: ADME, organism-based; conditions: in vivo, read-out: Drug absorption; in short: as §2
Plasma [9] = experiment: Prodrug conversion in rat plasma assessed as salicylate level at 594 umol/kg, po measured after 15 mins; format: ADME, organism-based; conditions: in vivo, 0.25 h; in short: as §2
Plasma [10] = experiment: Prodrug conversion in rat plasma assessed as salicylate level at 594 umol/kg, po measured after 24 hrs; format: ADME, organism-based; conditions: in vivo; in short: as §2
Rattus norvegicus [11] = experiment: Antiinflammatory activity in Sprague-Dawley rat assessed as inhibition of carrageenin-induced hind paw swelling at 394 umol/kg, po administered 2 hrs prior to carrageenin challenge measured after 3 hrs by volumetric transducer analysis relative to aspirin; format: functional; in short: as §1
Rattus norvegicus [12] = experiment: Antiinflammatory activity in Sprague-Dawley rat assessed as inhibition of carrageenin-induced hind paw swelling at 273 umol/kg, po administered 2 hrs prior to carrageenin challenge measured after 3 hrs by volumetric transducer analysis relative to aspirin; format: functional; in short: as §1

Structure (SMILES): CCCCCCCCCCCC(=O)OCC(COC(=O)CCCCCCCCCCC)OC(=O)c1ccccc1OC(C)=O
inhibition in vivo at 323 µmol/kg (Rattus norvegicus [1]): 44%

Structure (SMILES): CC(=O)OCC(COC(C)=O)OC(=O)c1ccccc1OC(C)=O
inhibition in vivo at 444 µmol/kg (Rattus norvegicus [2]): 48%
Activity (Rattus norvegicus [3]): Toxic

Drug metabolism (Plasma [4]): 219 µg/mL
Drug metabolism (Plasma [5]): 61 µg/mL
Fa [8]: 100%
Structure (SMILES): CCCCCCCCCC(=O)OCC(COC(=O)CCCCCCCCC)OC(=O)c1ccccc1OC(C)=O
inhibition in vivo at 444 µmol/kg (Rattus norvegicus [2]): 80%
Activity (Rattus norvegicus [3]): Non-toxic
Activity (Rattus norvegicus [6]): Active
Activity (Rattus norvegicus [7]): Active

Drug metabolism (Plasma [9]): 196 µg/mL
Drug metabolism (Plasma [10]): 24 µg/mL
Structure (SMILES): CC(=O)Oc1ccccc1C(=O)O [ASPIRIN]
Activity (Rattus norvegicus [3]): Toxic

Structure (SMILES): CCCC(=O)OCC(COC(=O)CCC)OC(=O)c1ccccc1OC(C)=O
inhibition in vivo at 444 µmol/kg (Rattus norvegicus [2]): 92%
Activity (Rattus norvegicus [3]): Non-toxic

Structure (SMILES): CCCCCCCC(=O)OCC(COC(=O)CCCCCCC)OC(=O)c1ccccc1OC(C)=O
inhibition in vivo at 394 µmol/kg (Rattus norvegicus [11]): 60%

Structure (SMILES): CCCCCCCCCCCCCCCC(=O)OCC(COC(=O)CCCCCCCCCCCCCCC)OC(=O)c1ccccc1OC(C)=O
inhibition in vivo at 273 µmol/kg (Rattus norvegicus [12]): 12%
